Experiment [1] concerns Mycobacterium kansasii. In words: Antimicrobial activity against Mycobacterium kansasii My 6509/96 after 14 days. It counts as functional. The note with it: 336 h. The method, boiled down:
(§1)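 Run in Šula semisynthetic liquid medium containing bovine serum. Compounds added as DMSO solutions at final concentrations of […]. Each strain was also inoculated onto Löwenstein–Jensen medium to control inoculum sterility and growth.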

Experiment [2] relates to Mycobacterium kansasii. The experiment in a line: Antimicrobial activity against Mycobacterium kansasii My 235/80 after 21 days. The experiment is classed as functional. The note with it: 504 h. An outline of the steps:
as §1

In experiment [3] the test system is Mycobacterium kansasii. In words: Antimicrobial activity against Mycobacterium kansasii My 6509/96 after 21 days. The experiment is classed as functional. To be noted: 504 h. An outline of the steps: as §1
Experiment [4] relates to Mycobacterium tuberculosis. The experiment in a line: Antimicrobial activity against Mycobacterium tuberculosis My 331/88 after 14 days. It counts as functional. The note with it: 336 h.
Experiment [5] has as its system Mycobacterium kansasii. In words: Antimicrobial activity against Mycobacterium kansasii My 235/80 after 14 days. It counts as functional. The note with it: 336 h. The method, boiled down: as §1
For experiment [6], the system named is Mycobacterium kansasii. The experiment in a line: Antimicrobial activity against Mycobacterium kansasii My 6509/96 after 7 days. It counts as functional. To be noted: 168 h. An outline of the steps: as §1
Experiment [7] concerns Mycobacterium kansasii. The experiment in a line: Antimicrobial activity against Mycobacterium kansasii My 235/80 after 7 days. It counts as functional. To be noted: 168 h. An outline of the steps:
as §1

The subject of experiment [8] is Mycobacterium tuberculosis. The experiment in a line: Antimicrobial activity against Mycobacterium tuberculosis My 331/88 after 21 days. The note with it: 504 h. It counts as functional.
Experiment [9] relates to Mycobacterium avium. The experiment in a line: Antimicrobial activity against Mycobacterium avium My 330/88 after 14 days. It counts as functional. To be noted: 336 h.
Experiment [10] deals with Mycobacterium avium. The experiment in a line: Antimicrobial activity against Mycobacterium avium My 330/88 after 21 days. The experiment is classed as functional. To be noted: 504 h.
Experiment [11] relates to K562. In words: Antiproliferative activity against human K562 cells after 72 hrs. It counts as functional. To be noted: K562, 72 h. An outline of the steps:
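About 10,000 suspension cells per well in RPMI 1640 with 10% heat-inactivated FBS and penicillin/streptomycin, without HEPES. Exposed to 10 concentrations for 72 h at 37 °C in humidified 5% CO₂. Wells diluted 1:50 in CASYTON and counted electronically, each result the mean of three successive counts. GI50 is where the concentration–response curve crosses 50% of control cell count.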

Experiment [12] concerns HeLa. In words: Cytotoxicity against human HeLa cells after 72 hrs. The experiment is classed as functional. To be noted: for CC50: Homo sapiens, HeLa, 72 h. The method, boiled down:
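About 10,000 cells per well in RPMI 1640 were preincubated 48 h without compound. The 10 test concentrations were then applied onto the monolayers and incubated 72 h at 37 °C in humidified 5% CO₂. Monolayers fixed with glutaraldehyde, stained with 0.05% methylene blue, and eluted with 0.33 N HCl; optical density measured at 630 nm.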

Experiment [13] relates to L929. The experiment in a line: Antiproliferative activity against mouse L929 cells after 72 hrs. It counts as functional. To be noted: L929, 72 h. The method, boiled down:
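About 10,000 adherent cells per well in RPMI 1640 with 10% heat-inactivated FBS and penicillin/streptomycin, without HEPES. Exposed to 10 concentrations for 72 h at 37 °C in humidified 5% CO₂. Monolayers fixed with glutaraldehyde, stained 15 min with 0.05% methylene blue, and eluted with 0.33 N HCl; OD read at 630 nm. GI50 derived from dose–response curves relative to control.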

The subject of experiment [14] is Candida albicans. In words: Antifungal activity against Candida albicans ATCC 44859 after 48 hrs. It counts as functional. The note with it: ATCC 44859, 48 h. The method, boiled down: (§2)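 Modified NCCLS M27-A broth microdilution with clinical isolates subcultured on Sabouraud dextrose agar. Suspensions diluted 1:50 in RPMI 1640 to give a final inoculum of 0.5–2.5×10³ CFU/mL for yeasts or 0.5–5×10⁴ CFU/mL for molds. The RPMI had L-glutamine, no bicarbonate, and 0.165 M MOPS to pH 7.0. Twofold dilutions from 250 to 0.49. Plates held at 35 °C, humid, without agitation. MIC is the lowest concentration giving ≥80% inhibition versus drug-free control, read at 24 and 48 h.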

Experiment [15] concerns Pichia kudriavzevii. In words: Antifungal activity against Candida krusei E28 after 24 hrs. The experiment is classed as functional. An outline of the steps:
as §2

The subject of experiment [16] is Trichophyton benhamiae. The experiment in a line: Antifungal activity against Trichophyton mentagrophytes 445 after 72 hrs. The experiment is classed as functional, Arthroderma benhamiae. An outline of the steps:
(§3)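 Same modified M27-A microdilution with the mold inoculum of 0.5–5×10⁴ CFU/mL. Medium was RPMI 1640 with L-glutamine, no bicarbonate, and 0.165 M MOPS at pH 7.0. Twofold dilutions from 250 to 0.49. Incubated at 35 °C in a humid atmosphere.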

The subject of experiment [17] is Aspergillus fumigatus. In words: Antifungal activity against Aspergillus fumigatus 231 after 48 hrs. The experiment is classed as functional. The method, boiled down:
as §2

Experiment [18] deals with Trichosporon beigelii. In words: Antifungal activity against Trichosporon beigelii 1188 after 48 hrs. It counts as functional. The method, boiled down:
as §2

The subject of experiment [19] is Nakaseomyces glabratus. The experiment in a line: Antifungal activity against Candida glabrata 20/I after 48 hrs. The experiment is classed as functional. An outline of the steps:
as §2

The test system of experiment [20] is Candida albicans. The experiment in a line: Antifungal activity against Candida albicans ATCC 44859 after 24 hrs. The experiment is classed as functional. The note with it: ATCC 44859, 24 h. The method, boiled down:
as §2

The test system of experiment [21] is Lichtheimia corymbifera. The experiment in a line: Antifungal activity against Absidia corymbifera 272 after 48 hrs. The experiment is classed as functional. An outline of the steps:
as §2

Experiment [22] concerns Trichophyton benhamiae. In words: Antifungal activity against Trichophyton mentagrophytes 445 after 120 hrs. The experiment is classed as functional, Arthroderma benhamiae. An outline of the steps:
as §3

Experiment [23] relates to Candida tropicalis. The experiment in a line: Antifungal activity against Candida tropicalis 156 after 24 hrs. It counts as functional. The method, boiled down:
as §2

Experiment [24] concerns Pichia kudriavzevii. In words: Antifungal activity against Candida krusei E28 after 48 hrs. It counts as functional. The method, boiled down:
as §2

Experiment [25] relates to Nakaseomyces glabratus. The experiment in a line: Antifungal activity against Candida glabrata 20/I after 24 hrs. The experiment is classed as functional. The method, boiled down: as §2
In experiment [26] the test system is Aspergillus fumigatus. The experiment in a line: Antifungal activity against Aspergillus fumigatus 231 after 24 hrs. The experiment is classed as functional. The method, boiled down: as §2
Experiment [27] has as its system Lichtheimia corymbifera. The experiment in a line: Antifungal activity against Absidia corymbifera 272 after 24 hrs. The experiment is classed as functional. An outline of the steps: as §2
The test system of experiment [28] is Candida tropicalis. In words: Antifungal activity against Candida tropicalis 156 after 48 hrs. It counts as functional. The method, boiled down:
as §2

Experiment [29] has as its system Trichosporon beigelii. In words: Antifungal activity against Trichosporon beigelii 1188 after 24 hrs. The experiment is classed as functional. The method, boiled down: as §2

≈ marks a conversion by molar mass, not a printed value.

One may read the MIC as the lowest concentration found to suppress growth. High values mean weaker potency, low ones greater potency. For orientation: GI50 means the concentration at which growth is held to half of that of the control. The term CC50 denotes the concentration giving 50% cytotoxicity. Lower therefore signals harm at low concentration.

With `NNC(=O)c1ccncc1` [ISONIAZID], the minimum inhibitory concentration (MIC) is 4 µM (≈ 0.549 µg/mL) in [1]; greater than 250 µM in [2]; 8 µM (≈ 1.1 µg/mL) in [3]; 0.5 µM (≈ 0.0686 µg/mL) in experiment [4]; greater than 250 µM in experiment [5]; 4 µM (≈ 0.549 µg/mL) in [6]. Besides, the minimum inhibitory concentration (MIC) in experiment [7] was greater than 250 µM; in [8], 1 µM (≈ 0.137 µg/mL); in experiment [9], greater than 250 µM; in [10] it was greater than 250 µM.

In the case of `Sc1nnnn1-c1ccc(Cl)c(Cl)c1`, the MIC came out at 500 µM (≈ 124 µg/mL) in experiment [1]; 500 µM (≈ 124 µg/mL) in experiment [2]; 500 µM (≈ 124 µg/mL) in experiment [3]; 250 µM (≈ 61.8 µg/mL) in experiment [4]; 500 µM (≈ 124 µg/mL) in experiment [5]; 250 µM (≈ 61.8 µg/mL) in [6]. The MIC was 500 µM (≈ 124 µg/mL) in experiment [7], 250 µM (≈ 61.8 µg/mL) in [8], greater than 250 µM in [9] and greater than 500 µM in experiment [10]. For the same compound, the GI50 was determined as 31 mg/L (≈ 125 µM) in experiment [11] and 33.4 mg/L (≈ 135 µM) in experiment [13]. In experiment [12], this compound registered a CC10 of 18.1 mg/L (≈ 73.2 µM). Also, it took 33.3 mg/L (≈ 135 µM) to reach half-maximal cytotoxicity in experiment [12] (CC50).

On to `Cc1ccc(-n2nnnc2S)cc1`, for which the minimal inhibitory concentration (MIC) is 500 µM (≈ 96.1 µg/mL) in [1]; greater than 500 µM in experiment [2]; greater than 500 µM in experiment [3]; 500 µM (≈ 96.1 µg/mL) in [4]; greater than 500 µM in experiment [5]; 500 µM (≈ 96.1 µg/mL) in [6]. Moreover, the minimal inhibitory concentration (MIC) was 500 µM (≈ 96.1 µg/mL) in experiment [7], greater than 500 µM in experiment [8], 500 µM (≈ 96.1 µg/mL) in [9] and greater than 500 µM in experiment [10]. In addition, the concentration for 50% growth inhibition (GI50) in experiment [11] was 42.8 mg/L (≈ 223 µM); in experiment [13], greater than 50 mg/L. Besides, the CC10 in experiment [12] was determined as 33 mg/L (≈ 172 µM). This compound also gave a 50% cytotoxic concentration (CC50) in experiment [12] greater than 50 mg/L.

`C[C@]12CC[C@@H]3c4ccc(OCCCCCCCSc5nnnn5-c5ccc(Cl)cc5)cc4CC[C@H]3[C@@H]1CCC2=O`: the MIC in experiment [14], in experiment [15], in experiment [16], in experiment [17], in experiment [18] and in experiment [19] was greater than 250 µM each time. The MIC in experiment [20], in [21], in experiment [22], in experiment [23], in [24] and in experiment [25] was greater than 250 µM throughout. The MIC in [26] was 250 µM (≈ 145 µg/mL); in [27], greater than 250 µM; in experiment [28] it was greater than 250 µM; in [29], greater than 250 µM. Besides, the GI50 in experiment [11] and in [13] was greater than 50 mg/L each time. This compound also had a CC10 in [12] of 50 mg/L (≈ 86.3 µM). In addition, the cytotoxic concentration (CC50) in [12] is greater than 50 mg/L.

Regarding `OC(Cn1cncn1)(Cn1cncn1)c1ccc(F)cc1F` [FLUCONAZOLE], the minimum inhibitory concentration (MIC) is 1.6 µM (≈ 0.49 µg/mL) in experiment [14]; 52.2 µM (≈ 16 µg/mL) in experiment [15]; greater than 250 µM in experiment [17]; 6.5 µM (≈ 1.99 µg/mL) in experiment [18]; 52.2 µM (≈ 16 µg/mL) in experiment [19]; 0.8 µM (≈ 0.245 µg/mL) in experiment [20]. Besides, the MIC in experiment [21] is greater than 250 µM; in experiment [22], 52.2 µM (≈ 16 µg/mL); in experiment [23], 1.6 µM (≈ 0.49 µg/mL); in [24], 104 µM (≈ 32 µg/mL); in experiment [25], 13.1 µM (≈ 4.01 µg/mL); in experiment [26] it was greater than 250 µM. Also, the MIC was greater than 250 µM in experiment [27], greater than 250 µM in experiment [28] and 3.3 µM (≈ 1.01 µg/mL) in experiment [29].
